# The source made the active and inactive calls. No cut-off for these calls is given here.
# Key:
# [1] = system: NCI/ADR-RES; assay: Growth inhibition of human NCI-ADR-RES cells after 48 hrs by sulforhodamine B dye-based spectrophotometric assay; type: functional
# [2] = system: MCF7; assay: Growth inhibition of human MCF7 cells after 48 hrs by sulforhodamine B dye-based spectrophotometric assay; type: functional; conditions: MCF7, 48 h
# [3] = system: HT-29; assay: Growth inhibition of human HT-29 cells after 48 hrs by sulforhodamine B dye-based spectrophotometric assay; type: functional; conditions: HT-29, 48 h
# [4] = system: OVCAR-3; assay: Growth inhibition of human OVCAR3 cells after 48 hrs by sulforhodamine B dye-based spectrophotometric assay; type: functional; conditions: OVCAR-3, 48 h
# [5] = system: U-251; assay: Growth inhibition of human U251 cells after 48 hrs by sulforhodamine B dye-based spectrophotometric assay; type: functional; conditions: U-251, 48 h
# [6] = system: 786-0; assay: Growth inhibition of human 786-0 cells after 48 hrs by sulforhodamine B dye-based spectrophotometric assay; type: functional; conditions: 786-0, 48 h
# [7] = system: K562; assay: Growth inhibition of human K562 cells after 48 hrs by sulforhodamine B dye-based spectrophotometric assay; type: functional; conditions: K562, 48 h
# [8] = system: NCI-H460; assay: Growth inhibition of human NCI-H460 cells after 48 hrs by sulforhodamine B dye-based spectrophotometric assay; type: functional; conditions: NCI-H460, 48 h
# [9] = Growth inhibition of human HaCaT cells after 48 hrs by sulforhodamine B dye-based spectrophotometric assay; type: cell-based
# [10] = Binding affinity to DNA (unknown origin)
# [11] = molecular target: DNA topoisomerase 2-alpha (Homo sapiens) (UniProt P11388); assay: Inhibition of recombinant human topoisomerase-2alpha assessed as reducton in relaxation of supercoiled pUC19 DNA at 50 to 100 uM after 30 mins by ethidium bromide staining-based gel electrophoresis assay
# In short: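 Supercoiled pUC19 (100 ng) with 4 units recombinant human topo IIα (p170) in relaxation buffer, ± compound at 50 or 100 µM or m-AMSA control, 30 min at 37 °C; stopped with 1% SDS, proteinase K digested; products resolved by agarose gel, ethidium bromide stained, imaged under UV.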
# [12] = system: HT-29; assay: Cell cycle arrest in human HT-29 cells assessed as accumulation at sub-G1 phase at 1.25 nM after 24 hrs by propidium iodide staining-based flow cytometric method (reference value: 3.5 +/- 0.7%)
# [13] = system: HT-29; assay: Cell cycle arrest in human HT-29 cells assessed as accumulation at G2/M phase at 1.25 nM after 24 hrs by propidium iodide staining-based flow cytometric method (reference value: 32.5 +/- 2.3%)
# [14] = system: HT-29; assay: Cell cycle arrest in human HT-29 cells assessed as accumulation at G1 phase at 1.25 nM after 24 hrs by propidium iodide staining-based flow cytometric method (reference value: 46.1 +/- 2.1%)
# [15] = system: HT-29; assay: Cell cycle arrest in human HT-29 cells assessed as accumulation at S phase at 1.25 nM after 24 hrs by propidium iodide staining-based flow cytometric method (reference value: 17.2 +/- 1.2%)
# [16] = system: HT-29; assay: Induction of apoptosis in human HT-29 cells assessed as increase in cell subpopulation with phosphatidylserine externalization at 5 uM after 24 hrs by annexin-V-PE/7-AAD staining-based flow cytometry; type: functional
# In short: (§1)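 HT-29 seeded 2×10^5 cells/well, 24 h; treated 24 h at 5–50 μM (vehicle DMSO 0.1%); trypsinized, 1×10^5 cells in PBS plus binding buffer with annexin-V-PE and 7-AAD, 20 min dark, room temperature; 5000 events per experiment by flow cytometry; mean ± SE, two independent experiments in triplicate; ANOVA/Tukey.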
# [17] = system: HT-29; assay: Induction of apoptosis in human HT-29 cells after 24 hrs by annexin-V-PE/7-AAD staining-based flow cytometry; type: functional, cell-based; in short: as §1
# [18] = system: Calf thymus DNA; assay: Binding affinity to calf thymus DNA assessed as maximum absorption peak at 10 to 80 uM after 10 mins by UV-visible absorption assay (reference value: 334 nm); type: nucleic-acid assay; conditions: Bos taurus
# In short: (§2)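 ctDNA in Tris-HCl (0.01 M, pH 7.6), sonicated 5 min; concentration from ε260 6600 M⁻¹ cm⁻¹, as base-pair equivalents. Ligand from 1 mM DMSO stock diluted in buffer (10–80 μM), titrated with increasing ctDNA, stirred 10 min at room temperature, UV-vis read in 1 cm quartz cuvette; hyperchromicity with 100 µM ctDNA versus free ligand; Kb by curve fitting.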
# [19] = system: HT-29; assay: Cell cycle arrest in human HT-29 cells assessed as accumulation at sub-G1 phase at 10 uM after 24 hrs by propidium iodide staining-based flow cytometric method (reference value: 3.5 +/- 0.7%); type: functional
# [20] = system: HT-29; assay: Cell cycle arrest in human HT-29 cells assessed as accumulation at G1 phase at 30 uM after 24 hrs by propidium iodide staining-based flow cytometric method (reference value: 46.1 +/- 2.1%); type: functional
# [21] = system: HT-29; assay: Cell cycle arrest in human HT-29 cells assessed as accumulation at G2/M phase at 5 uM after 24 hrs by propidium iodide staining-based flow cytometric method (reference value: 32.5 +/- 2.3%); type: functional
# [22] = system: HT-29; assay: Cell cycle arrest in human HT-29 cells assessed as accumulation at G1 phase at 10 uM after 24 hrs by propidium iodide staining-based flow cytometric method (reference value: 46.1 +/- 2.1%); type: functional
# [23] = system: Calf thymus DNA; assay: Binding affinity to calf thymus DNA assessed as hyperchromicity at 100 uM after 10 mins by UV-visible absorption assay relative to control; type: nucleic-acid assay; conditions: Bos taurus; in short: as §2
# [24] = system: Calf thymus DNA; assay: Binding affinity to calf thymus DNA assessed as hyperchromicity after 10 mins by UV-visible absorption assay; type: nucleic-acid assay; conditions: Bos taurus; in short: as §2
# [25] = system: HT-29; assay: Cell cycle arrest in human HT-29 cells assessed as accumulation at G2/M phase at 10 uM after 24 hrs by propidium iodide staining-based flow cytometric method (reference value: 32.5 +/- 2.3%); type: functional
# [26] = system: HT-29; assay: Cell cycle arrest in human HT-29 cells assessed as accumulation at G2/M phase at 30 uM after 24 hrs by propidium iodide staining-based flow cytometric method (reference value: 32.5 +/- 2.3%); type: functional
# [27] = system: HT-29; assay: Cell cycle arrest in human HT-29 cells assessed as accumulation at S phase at 10 uM after 24 hrs by propidium iodide staining-based flow cytometric method (reference value: 17.2 +/- 1.2%); type: functional
# [28] = system: Calf thymus DNA; assay: Binding affinity to calf thymus DNA at 15 uM by fluorescence spectra analysis; type: nucleic-acid assay; conditions: Bos taurus
# In short: (§3)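 Fluorescence of 15 μM ligand in 0.01 M Tris, pH 7.6, 25 °C, 1 cm quartz cuvette; excitation 335 nm, emission 435 nm (spectra 370–700 nm); ctDNA (0–100 μM) added stepwise into the cell; quenching analysed by Stern-Volmer plot to give Ksv.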
# [29] = system: HT-29; assay: Cell cycle arrest in human HT-29 cells assessed as accumulation at S phase at 5 uM after 24 hrs by propidium iodide staining-based flow cytometric method (reference value: 17.2 +/- 1.2%); type: functional
# [30] = system: HT-29; assay: Cell cycle arrest in human HT-29 cells assessed as accumulation at S phase at 30 uM after 24 hrs by propidium iodide staining-based flow cytometric method (reference value: 17.2 +/- 1.2%); type: functional
# [31] = system: HT-29; assay: Cell cycle arrest in human HT-29 cells assessed as accumulation at sub-G1 phase at 30 uM after 24 hrs by propidium iodide staining-based flow cytometric method (reference value: 3.5 +/- 0.7%); type: functional
# [32] = system: Calf thymus DNA; assay: Binding affinity to calf thymus DNA by fluorescence spectra analysis; type: nucleic-acid assay; conditions: Bos taurus; in short: as §3
# [33] = system: HT-29; assay: Cell cycle arrest in human HT-29 cells assessed as accumulation at G1 phase at 5 uM after 24 hrs by propidium iodide staining-based flow cytometric method (reference value: 46.1 +/- 2.1%); type: functional
# [34] = system: HT-29; assay: Cell cycle arrest in human HT-29 cells assessed as accumulation at sub-G1 phase at 5 uM after 24 hrs by propidium iodide staining-based flow cytometric method (reference value: 3.5 +/- 0.7%); type: functional
# DNA topoisomerase 2-alpha (Homo sapiens), sequence (P11388 whole entry): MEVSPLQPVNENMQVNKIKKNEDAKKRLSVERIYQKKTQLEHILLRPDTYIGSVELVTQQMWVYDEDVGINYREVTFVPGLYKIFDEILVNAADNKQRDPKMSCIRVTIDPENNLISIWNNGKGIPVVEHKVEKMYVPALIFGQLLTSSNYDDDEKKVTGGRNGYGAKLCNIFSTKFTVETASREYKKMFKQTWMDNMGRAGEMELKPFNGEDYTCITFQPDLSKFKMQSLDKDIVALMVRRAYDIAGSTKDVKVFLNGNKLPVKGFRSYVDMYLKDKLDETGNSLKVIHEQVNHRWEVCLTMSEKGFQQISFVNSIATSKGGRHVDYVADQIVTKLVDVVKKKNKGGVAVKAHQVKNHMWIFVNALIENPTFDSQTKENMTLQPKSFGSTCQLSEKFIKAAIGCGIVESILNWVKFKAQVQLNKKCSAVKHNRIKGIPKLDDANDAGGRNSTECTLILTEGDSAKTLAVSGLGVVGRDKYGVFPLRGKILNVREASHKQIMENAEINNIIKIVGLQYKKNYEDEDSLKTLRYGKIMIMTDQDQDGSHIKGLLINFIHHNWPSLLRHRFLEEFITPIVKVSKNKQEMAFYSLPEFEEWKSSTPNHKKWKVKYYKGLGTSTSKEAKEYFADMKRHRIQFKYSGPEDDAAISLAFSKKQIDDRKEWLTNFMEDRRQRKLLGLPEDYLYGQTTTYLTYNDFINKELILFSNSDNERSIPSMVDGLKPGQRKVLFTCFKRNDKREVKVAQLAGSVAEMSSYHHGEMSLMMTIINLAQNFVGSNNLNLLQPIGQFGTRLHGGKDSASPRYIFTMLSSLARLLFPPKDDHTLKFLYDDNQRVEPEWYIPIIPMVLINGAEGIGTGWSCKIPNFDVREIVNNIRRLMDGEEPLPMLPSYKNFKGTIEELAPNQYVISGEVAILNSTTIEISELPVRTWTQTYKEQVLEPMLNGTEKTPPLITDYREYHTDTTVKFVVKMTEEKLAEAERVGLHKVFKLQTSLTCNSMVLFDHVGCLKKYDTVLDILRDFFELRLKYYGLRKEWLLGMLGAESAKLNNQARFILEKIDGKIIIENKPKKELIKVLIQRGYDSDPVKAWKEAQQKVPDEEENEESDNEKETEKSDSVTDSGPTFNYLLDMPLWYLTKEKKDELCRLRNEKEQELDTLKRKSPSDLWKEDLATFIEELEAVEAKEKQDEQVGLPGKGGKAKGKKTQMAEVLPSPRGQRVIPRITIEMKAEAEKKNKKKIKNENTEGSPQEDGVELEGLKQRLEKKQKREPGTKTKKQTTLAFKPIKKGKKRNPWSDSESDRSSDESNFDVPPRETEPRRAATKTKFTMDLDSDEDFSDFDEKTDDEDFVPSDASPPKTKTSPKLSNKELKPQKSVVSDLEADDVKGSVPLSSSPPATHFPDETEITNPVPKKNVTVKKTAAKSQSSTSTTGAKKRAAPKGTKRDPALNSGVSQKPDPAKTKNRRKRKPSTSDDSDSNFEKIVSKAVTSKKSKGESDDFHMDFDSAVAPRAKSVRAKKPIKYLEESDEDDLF
SMILES,GI50 [2],GI50 [3],GI50 [4],GI50 [5],GI50 [6],GI50 [7],GI50 [8],GI50 [1],GI50 at 48 h [9],further results
S=C(N/N=C/c1c2ccccc2nc2ccccc12)Nc1cccc2ccccc12,,,,,,,,,,Kb [10]: 8.47 ×10⁵ /M
COc1cc(NS(C)(=O)=O)ccc1Nc1c2ccccc2nc2ccccc12,,,,,,,,,,inhibition [11]: Active
COc1cc2c(c(OC)c1OC)-c1ccc(OC)c(=O)cc1[C@@H](NC(C)=O)CC2 [COLCHICINE],,,,,,,,,,Activity [12]: 3.5%; Activity [13]: 76%; Activity [14]: 14.6%; Activity [15]: 5.9%
Cc1ccc(N2C(=O)CS/C2=N/N=C/c2c[nH]c3ccc(Br)cc23)cc1,59.5 µM,> 100 µM,98.5 µM,54.7 µM,39.9 µM,0.01 µM,96.6 µM,64.6 µM,54 µM,
COc1cccc2c1C(=O)c1c(O)c3c(c(O)c1C2=O)C[C@@](O)(C(=O)CO)C[C@@H]3O[C@H]1C[C@H](N)[C@H](O)[C@H](C)O1 [DOXORUBICIN],0.07 µM,0.23 µM,0.22 µM,0.14 µM,0.11 µM,0.93 µM,0.09 µM,0.77 µM,0.2 µM,
Cc1ccc(N2C(=O)CS/C2=N/N=C/c2c[nH]c3ccccc23)cc1,> 100 µM,> 100 µM,> 100 µM,90.2 µM,79.1 µM,> 100 µM,> 100 µM,> 100 µM,> 100 µM,

# Further lines, with some results ahead:
GI50 [2],GI50 [3],GI50 [4],GI50 [5],GI50 [6],GI50 [7],GI50 [8],SMILES,GI50 [1],GI50 at 48 h [9],further results
2.52 µM,1.45 µM,3.88 µM,8.11 µM,3.99 µM,0.16 µM,11.7 µM,Cc1ccc(NC(=S)N/N=C/c2c[nH]c3ccccc23)cc1,1.46 µM,0.99 µM,
34.9 µM,96.9 µM,25.7 µM,72.5 µM,62.1 µM,> 100 µM,> 100 µM,O=C1CS/C(=N/N=C/c2c[nH]c3ccccc23)N1c1cccc2ccccc12,38.6 µM,63 µM,
6.81 µM,7.87 µM,8.22 µM,7.49 µM,7.58 µM,2.12 µM,8.48 µM,S=C(NCCc1ccccc1)N/N=C/c1c[nH]c2ccc(Br)cc12,7.14 µM,7.85 µM,
15.5 µM,> 100 µM,> 100 µM,77.9 µM,76.3 µM,0.17 µM,> 100 µM,S=C(NCCc1ccccc1)N/N=C/c1c[nH]c2ccccc12,38.7 µM,> 100 µM,
0.95 µM,6.56 µM,1.6 µM,7.32 µM,6.56 µM,5.29 µM,6.99 µM,S=C(N/N=C/c1c[nH]c2ccc(Br)cc12)Nc1cccc2ccccc12,6.18 µM,6.15 µM,
6.06 µM,27.3 µM,5.12 µM,48.8 µM,29.1 µM,> 100 µM,> 100 µM,O=C1CS/C(=N/N=C/c2c[nH]c3ccc(Br)cc23)N1c1cccc2ccccc12,12.4 µM,6.23 µM,
0.25 µM,0.01 µM,0.21 µM,0.92 µM,0.25 µM,0.01 µM,0.38 µM,S=C(N/N=C/c1c[nH]c2ccccc12)Nc1cccc2ccccc12,6.48 µM,0.59 µM,Activity [16]: 12.6%; Activity [17]: Dose-dependent effect; Activity [18]: 334 nm; Activity [19]: 1.6%; Activity [20]: 34.9%; Activity [21]: 80.5%; Activity [22]: 26.7%; Activity [23]: 13%; Kb [24]: 4.3 ×10⁴ /M; Activity [25]: 66.2%; Activity [26]: 53.1%; Activity [27]: 5.5%; Activity [28]: Active; Activity [29]: 6.8%; inhibition [11]: Active; Activity [30]: 7.3%; Activity [31]: 4.8%; KSV [32]: 1.19 ×10³ /M; Activity [33]: 10.7%; Activity [34]: 2%

# Source: ChEMBL document CHEMBL4138095, “Thiosemicarbazones and 4-thiazolidinones indole-based derivatives: Synthesis, evaluation of antiproliferative activity, cell death mechanisms and topoisomerase inhibition assay” (Eur J Med Chem, 2017)
